# Results pooled from the literature.
# Lines come from different studies, so protocols differ.
# Target: Serine/threonine-protein kinase SIK1 (SIK1, Homo sapiens, UniProt P57059)
SMILES,observed,mode,method,cell line,tested at,measurement,result
Cc1cc(NC(=O)c2cccc3cc(-c4cccc5[nH]nc(N)c45)ccc23)ccc1F,enzyme activity,inhibitor,,,0.1 µM,activity vs control,103%
Cc1cnc(NC2CCOCC2)nc1-n1cnc(C(=O)NC(CN)c2cc(F)cc(Cl)c2)c1 (centres unmarked),enzyme activity,inhibitor,radiometric,,1 µM,remaining activity,109%
Cc1cnn2ncc(-c3ccnc(N(C)C)n3)c2c1,binding,,,,1 µM,remaining binding,100%
O=C(Nc1cnn(-c2csc(C(=O)NC3COC3)c2)c1)Nc1ccccc1Cl,enzyme activity,inhibitor,,,5 µM,remaining activity,102%
Cc1ccc(Nc2nccc(N(C)c3ccc4c(C)n(C)nc4c3)n2)cc1S(N)(=O)=O,enzyme activity,inhibitor,,,0.3 µM,inhibition,13%
CC(C)(C)c1nc2c(s1)c1nc(N)ncc1c1ccc(NS(=O)(=O)c3c(F)cccc3F)c(F)c12,enzyme activity,inhibitor,radiometric,,1 µM,remaining activity,90%
CN(c1nccc(-c2cnn3ncccc23)n1)C1CC1,binding,,,,1 µM,remaining binding,100%
CC(C)(O)[C@H]1CC[C@H](Nc2ccc3ncc(-c4cccc(C(F)(F)F)c4)n3n2)CC1,enzyme activity,inhibitor,,,1 µM,remaining activity,62.8%
CCN1CCN(Cc2ccc(NC(=O)c3ccc(C)c(Oc4ccnc5[nH]ccc45)c3)cc2C(F)(F)F)CC1,target engagement in cells,inhibitor,chemoproteomics,Huh-7,1 µM,inhibition,-51.3%
COc1cc(Cl)c(C(=O)N[C@@H](CN[C@H]2CC[C@@H](N)CC2)Cc2ccc(C#N)cc2)cc1-c1ccc(CN[C@H](C)c2ccc(C)cc2)o1,enzyme activity,inhibitor,,,1 µM,remaining activity,97%
CN(CCCC(F)(F)F)c1nccc(-c2cnn3ncccc23)n1,binding,,,,1 µM,remaining binding,100%
Cc1ccc(C(=O)Nc2ccc(CN3CCN(C)CC3)c(C(F)(F)F)c2)cc1C#Cc1cnc2cccnn12,enzyme activity,inhibitor,,,23.5 nM,remaining activity,57%
O=C(Nc1cnn(-c2csc(C(=O)NC3COC3)c2)c1)Nc1c(F)cccc1Cl,enzyme activity,inhibitor,,,5 µM,remaining activity,98.3%
CC(C)(C)c1nc(-c2cccc(NS(=O)(=O)c3c(F)cccc3F)c2F)c(-c2ccnc(N)n2)s1,enzyme activity,inhibitor,radiometric,,1 µM,remaining activity,98%
